Here are results for four molecules from ChEMBL document CHEMBL1153479, “C29 sterols with a cyclopropane ring at C-25 and 26 from the Vietnamese marine sponge Ianthella sp. and their anticancer properties” (Bioorg Med Chem Lett, 2009).

In assay [1] the test system is HT-29. Briefly: Cytotoxicity against human HT-29 cells by MTT assay. In kind it is functional, cell-based. In a few lines: (§1)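 Cytotoxicity was read by MTT assay on human tumour lines: A549 lung, HT-29 colon, MCF-7 breast, SK-OV-3 ovary, and HL-60 and U937 leukaemia. Results are given as IC50 (μM), with values below 100 μM counted as active. A positive control was included.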

Assay [2] relates to HL-60. In words: Cytotoxicity against human HL60 cells by MTT assay. In kind it is functional, cell-based. The essentials: as §1
On the technique in general: Formazan colour is commonly taken as a measure of viable cells.

Assay [3] relates to MCF7. In words: Cytotoxicity against human MCF7 cells by MTT assay. In kind it is functional, cell-based. In a few lines: as §1
In assay [4] the test system is A549. Briefly: Cytotoxicity against human A549 cells by MTT assay. It is filed as functional, cell-based. In a few lines:
as §1

Assay [5] relates to SK-OV-3. Briefly: Cytotoxicity against human SKOV3 cells by MTT assay. It is filed as functional, cell-based. The essentials:
as §1

The subject of assay [6] is U-937. In words: Cytotoxicity against human U937 cells by MTT assay. In kind it is functional, cell-based. The essentials: as §1
In assay [7] the test system is HL-60. In words: Cell cycle distribution in human HL60 cells assessed as cell cycle accumulation at sub-G1 phase at 19.9 uM after 6 hrs by flow cytometry. In kind it is functional. The essentials: (§2)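 HL-60 cells exposed for 6, 12 or 24 h, then washed twice in PBS and fixed in 70% ethanol (30 min, 4°C). After a PBS rinse they were stained in the dark with 50 μg/mL propidium iodide plus 50 μg/mL RNase A (30 min, 37°C). DNA content was read by flow cytometry, and the sub-G1 hypodiploid fraction was taken from the DNA histograms.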

The test system of assay [8] is HL-60. Briefly: Induction of apoptosis in human HL60 cells assessed as increase in number of apoptotic body with condensed and fragmented nuclei at 19.9 uM after 6 to 24 hrs by H33342 staining method. It is filed as functional, cell-based. In a few lines:
(§3)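 HL-60 cells at 3×10^5 cells/mL were exposed for 6, 12 and 24 h, washed twice with PBS and stained with 1 mg/mL Hoechst 33342 (30 min, 37°C). Apoptotic bodies, seen as condensed and fragmented nuclei, were scored by fluorescence microscopy at ×400.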

Assay [9] relates to HL-60. Briefly: Cell cycle distribution in human HL60 cells assessed as cell cycle accumulation at sub-G1 phase at 19.9 uM after 12 hrs by flow cytometry. In kind it is functional. The essentials: as §2
In general terms: In flow cytometry, cells or beads pass a laser one at a time.

Assay [10] concerns HL-60. In words: Cell cycle distribution in human HL60 cells assessed as cell cycle accumulation at sub-G1 phase at 19.9 uM after 24 hrs by flow cytometry. In kind it is functional. The essentials: as §2
Assay [11] has as its system HL-60. In words: Cell cycle distribution in human HL60 cells assessed as cell cycle accumulation at sub-G1 phase at 21.3 uM after 12 hrs by flow cytometry. It is filed as functional. The essentials: as §2
For assay [12], the system named is HL-60. Briefly: Induction of apoptosis in human HL60 cells assessed as increase in number of apoptotic body with condensed and fragmented nuclei at 21.3 uM after 6 to 24 hrs by H33342 staining method. In kind it is functional, cell-based. In a few lines:
as §3

In assay [13] the test system is HL-60. In words: Cell cycle distribution in human HL60 cells assessed as cell cycle accumulation at sub-G1 phase at 21.3 uM after 24 hrs by flow cytometry. It is filed as functional. The essentials:
as §2

For assay [14], the system named is HL-60. In words: Cell cycle distribution in human HL60 cells assessed as cell cycle accumulation at sub-G1 phase at 21.3 uM after 6 hrs by flow cytometry. In kind it is functional. The essentials: as §2
Assay [15] concerns HL-60. In words: Cell cycle distribution in human HL60 cells assessed as cell cycle accumulation at sub-G1 phase at 21.5 uM after 12 hrs by flow cytometry. In kind it is functional. The essentials: as §2
Assay [16] deals with HL-60. In words: Induction of apoptosis in human HL60 cells assessed as increase in number of apoptotic body with condensed and fragmented nuclei at 21.5 uM after 6 to 24 hrs by H33342 staining method. In kind it is functional, cell-based. In a few lines:
as §3

The test system of assay [17] is HL-60. Briefly: Cell cycle distribution in human HL60 cells assessed as cell cycle accumulation at sub-G1 phase at 21.5 uM after 24 hrs by flow cytometry. In kind it is functional. The essentials: as §2
Assay [18] deals with HL-60. In words: Cell cycle distribution in human HL60 cells assessed as cell cycle accumulation at sub-G1 phase at 21.5 uM after 6 hrs by flow cytometry. It is filed as functional. The essentials:
as §2

Broadly, the pIC50 is −log10 of the IC50, conventionally taken in molar units.

pIC50: −log10 of the molar value. Active and inactive are the calls of the source. The rule behind the calls is not given here.

Take `O=C1c2c(O)ccc(O)c2C(=O)c2c(NCCNCCO)ccc(NCCNCCO)c21` [MITOXANTRONE]: the pIC50 is 5.06 in assay [1]; 5.20 in [2]; 5.15 in assay [3]; 5.10 in assay [4]; 5.01 in [5]; 5.21 in assay [6].

With `C[C@H](CC[C@@H](C)[C@H]1CC[C@H]2[C@@H]3CC(=O)C4=CC(=O)CC[C@]4(C)[C@H]3CC[C@]12C)[C@@H]1C[C@H]1C`, the Activity came out at 11.19% in [7], 21.85% in [9] and 48.83% in assay [10]. The pIC50 in [1] was 4.32; in assay [2] it was 4.70; in [3], 4.75; in assay [4], 5.08; in assay [5], 4.79; in assay [6], 4.66. The outcome in assay [8] was Active.

Turning to `CC(CCC(C)C1CCC2C3CC4OC45CC(O)CCC5(C)C3CCC12C)C1CC1C` (stereo unspecified), the pIC50 in [1] was 4.16; in [2], 4.67; in [3] it was 4.71; in [4], 5.01; in assay [5], 4.65; in [6], 4.70. Moreover, the Activity was determined as 24.92% in assay [11], 51.33% in assay [13] and 11.8% in [14]. Besides, the outcome in assay [12] was Active.

Regarding `C[C@H](CC[C@@H](C)[C@H]1CC[C@H]2[C@@H]3CC=C4C[C@@H](O)CC[C@]4(C)[C@H]3CC[C@]12C)[C@@H]1C[C@H]1C` [PETROSTEROL], the pIC50 was 4.33 in [1]; 4.67 in assay [2]; 4.79 in assay [3]; 4.94 in [4]; 4.70 in [5]; 4.73 in [6]. The values for the Activity in assay [15], in assay [17] and in [18] were 27.4%, 52.58% and 12.61%, respectively. In assay [16], the outcome was Active.
